Measured values from different studies.
Target: Alpha-glucosidase MAL12 (MAL12, Saccharomyces cerevisiae S288c, UniProt P53341)
Effect on: enzyme activity
Mode: inhibitor

C[C@@H]1CN(C(=O)Nc2ccc(C(F)(F)F)cc2)CCN1c1ccnc(Nc2ccc(Cl)cc2)n1  IC50 (absorbance; pH 6.9): 3.47 µM
COc1ccc(-c2nn(-c3ccccc3)cc2C2C3=C(CC(C)(C)CC3=O)n3c(=O)c4ccccc4c(=O)n32)cc1 (stereo not drawn)  IC50 (absorbance): 229 µM
C[C@H]1CN(C(=O)Nc2ccc(C(F)(F)F)cc2)CCN1c1ccnc(Nc2cccc([N+](=O)[O-])c2)n1  IC50 (absorbance; pH 6.9): 1.03 µM
CCCCCCCCCCCCCC(=O)OCC(C)(C)CC1=C(O)C(=O)c2ccccc2C1=O  IC50: 5.3 µM
C[C@H]1CN(C(=O)Nc2ccc(C(F)(F)F)cc2)CCN1c1ccnc(Nc2ccc(F)cc2)n1  IC50 (absorbance; pH 6.9): 1.82 µM
CC(=O)C1=C(C)n2c(=O)c3ccccc3c(=O)n2C1c1cn(-c2ccccc2)nc1-c1ccc([N+](=O)[O-])cc1 (stereo not drawn)  IC50 (absorbance): 86.7 µM
Cc1ccc(-c2nc3ncnn3c(-c3ccc(Cl)cc3)c2N)cc1  IC50 (absorbance): 54.6 µM
CC(C)(CO)CC1=C(O)C(=O)c2ccccc2C1=O  IC50: > 200 µM
CC1(C)CC(=O)C2=C(C1)n1c(=O)c3ccccc3c(=O)n1C2c1cn(-c2ccccc2)nc1-c1ccc(Cl)cc1 (stereo not drawn)  IC50 (absorbance): 209 µM
C[C@H]1CN(C(=O)Nc2ccc(C(F)(F)F)cc2)CCN1c1ccnc(Nc2ccc(Cl)c(OCc3ccccc3)c2)n1  IC50 (absorbance; pH 6.9): 1.5 µM
COc1ccc(-c2nc3ncnn3c(-c3cccs3)c2N)cc1  IC50 (absorbance): 120 µM
CC(=O)C1=C(C)n2c(=O)c3ccccc3c(=O)n2C1c1cn(-c2ccccc2)nc1-c1ccc(C)cc1 (stereo not drawn)  IC50 (absorbance): 167 µM
COc1cc(O)c2c(c1)oc(=O)c1c3cc(O)c(O)cc3oc21  IC50 (absorbance): 39.1 µM
C[C@H]1CN(C(=O)Nc2ccc(C(F)(F)F)cc2)CCN1c1ccnc(Nc2ccc(Cl)c(Cl)c2)n1  IC50 (absorbance; pH 6.9): 1.69 µM
Nc1c(-c2ccccc2)nc2ncnn2c1-c1cccc(Cl)c1  IC50 (absorbance): 82.5 µM
